Results as given in ChEMBL document CHEMBL4725355, “Design, Synthesis, and Preclinical Evaluation of 3-Methyl-6-(5-thiophenyl)-1,3-dihydro-imidazo[4,5-b]pyridin-2-ones as Selective GluN2B Negative Allosteric Modulators for the Treatment of Mood Disorders” (J Med Chem, 2020).
Values after ≈ are worked out from the molar mass of the structure shown.

Key:
[1] = Negative allosteric modulation of human GluN1a/GluN2C receptor expressed in CHO cells assessed as inhibition of glutamate and glycine-induced calcium flux preincubated for 5 mins followed by glutamate and glycine addition and measured after 5 mins by calcium 5 dye based FLIPR assay; type: cell-based
Method in brief: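 Tet-On CHO T-Rex cells expressing hGluN1a with GluN2A, 2B, 2C or 2D, plated at 20,000 cells/well and induced 24 h before the assay in the presence of ketamine. Cells loaded 1 h at room temperature with Calcium 5 dye, pH 7.4 HEPES buffer. Compound added 5 min, then glutamate (~EC80) plus 10 µM glycine for 5 min; FLIPR fluorescence normalized to control wells. Three independent runs in duplicate (two for some).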

[2] = Intrinsic clearance in cynomolgus monkey liver microsomes at 1 uM after 5 to 60 mins in presence of NADPH by LC-MS/MS analysis; type: ADME, Macaca fascicularis, Microsome; details: time 5-60 min, read-out: CLH
[3] = Volume of distribution at steady state in dog at 0.1 mg/kg, iv by LC-MS/MS analysis; type: ADME, organism-based, Canis lupus familiaris; details: in vivo, read-out: Vdss
[4] = (§1) Ratio of Cmax in Sprague-Dawley rat at 250 mg/kg, po administered via gavage after 24 hrs using HPMC formulation by LC-MS/MS analysis to EC70 for ex vivo receptor occupancy at GluN2B in po dosed Sprague-Dawley rat assessed as 3-[3H] 1-(azetidin-1-yl)-2-[6-(4-fluoro-3-methyl-phenyl)pyrrolo[3,2-b]pyridin-1-yl]-ethanone labelling; type: ADME, organism-based
[5] = Tmax in Sprague-Dawley rat at 500 mg/kg, po administered via gavage after 24 hrs using HPMC formulation by LC-MS/MS analysis; type: ADME, organism-based; details: in vivo
Method in brief: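 Single oral gavage of a 5% HPMC suspension at 125, 250, 500 or 1000 mg/kg to male Sprague Dawley rats, 3 per group. Plasma was sampled at 6 time points from 0.5 to 24 h.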

[6] = Oral bioavailability in Sprague-Dawley rat at 2.5 mg/kg using 1:1 PEG-400/water formulation by LC-MS/MS analysis; type: ADME, organism-based; details: in vivo
Method in brief: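 Rats dosed 0.5 mg/kg i.v. and 2.5 mg/kg p.o., n=3 ± SD. Default vehicle is 20% HP-β-CD; one PK set used 1:1 PEG400/water and another 30% SBE-β-CD.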

[7] = Cmax in Sprague-Dawley rat at 250 mg/kg, po administered via gavage after 24 hrs using HPMC formulation by LC-MS/MS analysis; type: ADME, organism-based; set-up: route oral, time 24 hrs, dose 250 mg/kg; details: in vivo
Method in brief: (§2)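 Single oral gavage dose to male Sprague Dawley rats, 3 per dose level. Vehicles were a standard suspension in 5% HPMC (125, 250, 500 or 1000 mg/kg) or a nanosuspension (API:polymer 4:1), with stock diluted in vehicle on the day of dosing (100, 250 or 500 mg/kg). Blood was sampled at time points from 0.5 to 24 h.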

[8] = Cmax in Sprague-Dawley rat at 250 mg/kg, po administered via gavage after 24 hrs using nanosuspension formulation by LC-MS/MS analysis; type: ADME, organism-based; set-up: route oral, time 24 hrs, dose 250 mg/kg; details: in vivo; method in brief: as §2
[9] = Volume of distribution at steady state in monkey at 0.1 mg/kg, iv by LC-MS/MS analysis; type: ADME, organism-based, Macaca mulatta; details: rhesus monkey, in vivo, read-out: Vdss
[10] = AUC (0 to 24 hrs) in Sprague-Dawley rat at 250 mg/kg, po administered via gavage after 24 hrs using nanosuspension formulation by LC-MS/MS analysis; type: ADME, organism-based; set-up: route oral, dose 250 mg/kg, time <=24; details: in vivo; method in brief: as §2
[11] = molecular target: Voltage-gated inwardly rectifying potassium channel KCNH2 (Homo sapiens, UniProt Q12809); assay: Inhibition of human ERG expressed in CHO cells measured after 5 mins by Qpatch method; type: cell-based
Method in brief: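 CHO cells stably expressing hERG, whole-cell QPatch. Vehicle applied 5 min, then 0.3, 3.0, 10 and 30 µM in rising order, each concentration applied twice. Current measured after 5 min as the average of 3 voltage pulses; block taken relative to vehicle pretreatment, mean ± SEM.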

[12] = Half life in dog at 0.5 mg/kg, po by LC-MS/MS analysis; type: ADME, organism-based, Canis lupus familiaris; details: in vivo
[13] = Volume of distribution at steady state in mouse at 0.5 mg/kg, iv by LC-MS/MS analysis; type: ADME, organism-based; details: in vivo, read-out: Vdss
[14] = AUC (infinity) in Sprague-Dawley rat at 0.5 mg/kg, iv or 2.5 mg/kg, po using 1:1 PEG-400/water formulation by LC-MS/MS analysis; type: ADME, organism-based; set-up: dose 2.5 mg/kg; details: in vivo
Method in brief: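 Rat IV/PO PK at 0.5 mg/kg IV and 2.5 mg/kg PO, dosed in 1:1 PEG400/water, n=3.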

[15] = Cmax in Sprague-Dawley rat at 100 mg/kg, po administered via gavage after 24 hrs using nanosuspension formulation by LC-MS/MS analysis; type: ADME, organism-based; set-up: route oral, dose 100 mg/kg, time 24 hrs; details: in vivo; method in brief: as §2
[16] = Drug level in Sprague-Dawley rat brain cerebellum at 0.03 mg/kg, iv after 5 min by LC-MS/MS analysis; type: ADME, organism-based; details: read-out: Drug uptake
Method in brief: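 Single i.v. dose of 0.03 mg/kg in 50% (w/v) PEG/water, pH 7.4; rats n=3 per group, killed at 5, 10, 30, 60 and 120 min. Cerebellum, cortex, striatum and hippocampus dissected, weighed and homogenized; drug quantified by LC-MS/MS and normalized to tissue weight. P<0.05 taken as significant versus cerebellum.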

[17] = AUC (0 to 24 hrs) in Sprague-Dawley rat at 100 mg/kg, po administered via gavage after 24 hrs using nanosuspension formulation by LC-MS/MS analysis; type: ADME, organism-based; set-up: route oral, dose 100 mg/kg, time <=24; details: in vivo; method in brief: as §2
[18] = Intrinsic clearance in rat liver microsomes at 1 uM after 5 to 60 mins in presence of NADPH by LC-MS/MS analysis; type: ADME, Microsome; details: time 5-60 min, read-out: CLH
[19] = AUC (infinity) in Sprague-Dawley rat at 0.5 mg/kg, iv by LC-MS/MS analysis; type: ADME, organism-based; set-up: route intravenous, time infinity, dose 0.5 mg/kg; details: in vivo
Method in brief: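 Rat PK with IV and PO dosing, n=3. The usual doses were 0.5 mg/kg IV and 2.5 mg/kg PO in 20% HP-β-CD. One compound was instead given at 0.1 mg/kg IV and 0.5 mg/kg PO.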

[20] = AUC (infinity) in monkey at 0.5 mg/kg, po by LC-MS/MS analysis; type: ADME, organism-based, Macaca mulatta; set-up: route oral, time infinity, dose 0.5 mg/kg; details: rhesus monkey, in vivo
[21] = Tmax in Sprague-Dawley rat at 2.5 mg/kg, po by LC-MS/MS analysis; type: ADME, organism-based; details: in vivo
[22] = Solubility of compound in FASSIF at pH 6.8 measured after 3 days; type: physicochemical; details: time 3 day
Method in brief: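 Solubility in aqueous buffer at pH 2 and pH 7, and in simulated gastric and intestinal fluids.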

[23] = Tmax in dog at 0.5 mg/kg, po by LC-MS/MS analysis; type: ADME, organism-based, Canis lupus familiaris; details: in vivo
[24] = as §1, with “nanosuspension” for “HPMC”; type: ADME, organism-based
[25] = Half life in Sprague-Dawley rat at 0.5 mg/kg, iv by LC-MS/MS analysis; type: ADME, organism-based; details: in vivo
[26] = AUC (0 to 24 hrs) in Sprague-Dawley rat at 500 mg/kg, po administered via gavage after 24 hrs using nanosuspension formulation by LC-MS/MS analysis; type: ADME, organism-based; set-up: route oral, dose 500 mg/kg, time <=24; details: in vivo; method in brief: as §2
[27] = Half life in Sprague-Dawley rat at 2.5 mg/kg, po by LC-MS/MS analysis; type: ADME, organism-based; details: in vivo

Sequence of Voltage-gated inwardly rectifying potassium channel KCNH2 (Q12809 whole entry): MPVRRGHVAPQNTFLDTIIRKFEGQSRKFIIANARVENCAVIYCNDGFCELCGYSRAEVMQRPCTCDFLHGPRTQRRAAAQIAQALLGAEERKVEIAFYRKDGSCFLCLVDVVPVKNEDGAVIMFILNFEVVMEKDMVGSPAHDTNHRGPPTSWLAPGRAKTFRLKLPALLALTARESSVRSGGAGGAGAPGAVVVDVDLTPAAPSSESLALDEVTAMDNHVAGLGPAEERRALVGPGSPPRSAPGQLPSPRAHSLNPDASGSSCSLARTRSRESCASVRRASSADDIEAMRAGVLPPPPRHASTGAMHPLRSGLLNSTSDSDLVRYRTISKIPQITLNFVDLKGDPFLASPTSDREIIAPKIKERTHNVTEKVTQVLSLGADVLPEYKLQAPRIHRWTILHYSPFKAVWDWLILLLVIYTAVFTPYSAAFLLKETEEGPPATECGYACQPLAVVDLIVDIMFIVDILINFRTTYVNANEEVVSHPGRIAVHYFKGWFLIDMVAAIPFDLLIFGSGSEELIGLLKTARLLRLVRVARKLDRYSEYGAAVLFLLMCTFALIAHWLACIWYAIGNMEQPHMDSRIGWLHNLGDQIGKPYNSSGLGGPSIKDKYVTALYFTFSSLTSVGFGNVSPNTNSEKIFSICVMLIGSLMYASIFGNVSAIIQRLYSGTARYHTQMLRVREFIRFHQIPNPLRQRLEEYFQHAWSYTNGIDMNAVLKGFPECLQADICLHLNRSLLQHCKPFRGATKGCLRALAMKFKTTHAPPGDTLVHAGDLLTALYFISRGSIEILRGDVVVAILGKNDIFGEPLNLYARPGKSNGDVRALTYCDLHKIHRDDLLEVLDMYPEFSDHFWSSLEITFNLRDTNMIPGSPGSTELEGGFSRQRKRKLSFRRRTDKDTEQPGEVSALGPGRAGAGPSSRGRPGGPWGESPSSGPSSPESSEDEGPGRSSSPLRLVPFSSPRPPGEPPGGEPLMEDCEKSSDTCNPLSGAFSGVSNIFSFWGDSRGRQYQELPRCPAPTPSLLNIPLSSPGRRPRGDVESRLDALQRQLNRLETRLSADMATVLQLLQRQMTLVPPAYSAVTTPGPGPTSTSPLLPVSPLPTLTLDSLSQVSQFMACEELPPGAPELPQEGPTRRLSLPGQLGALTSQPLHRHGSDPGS

For `Cn1c(=O)n(CC(=O)N2CCC2)c2cc(-c3ccc(C(F)(F)F)s3)cnc21`, the IC50 [1] was > 10 µM, the microsomal CLint at 1 µM [2] was 16.6 µL/min/mg and the Vd [3] was 0.8 L/kg. The Ratio [4] was 8, the Tmax [5] was 60 min and the bioavailability [6] was 132%. For the same compound, the Cmax [7] was 5480 ng/mL, the Cmax [8] was 12500 ng/mL and the Vd [9] was 0.8 L/kg. The AUC(0-t) [10] was 86400 ng·h/mL, the IC50 [11] was > 30 µM and the half-life [12] was 42 min. The Vd [13] was 3.2 L/kg, the AUC(0-inf) [14] was 1830 ng·h/mL and the Cmax [15] was 9000 ng/mL. The concentration at 5 min [16] was 19.3 ng/mL, the AUC(0-t) [17] was 51900 ng·h/mL and the microsomal CLint at 1 µM [18] was 26.3 µL/min/mg. For the same compound, the AUC(0-inf) [19] was 277 ng·h/mL, the AUC(0-inf) [20] was 385 ng·h/mL and the Tmax [21] was 78 min. It also gave a solubility at 72 h [22] of 8.4 µM (≈ 3.33 µg/mL), a Tmax [23] of 15 min and a Ratio [24] of 17. The half-life [25] was 48 min, the AUC(0-t) [26] was 156000 ng·h/mL and the half-life [27] was 132 min.
